Measured values: PubChem BioAssay AID1424 (The Scripps Research Institute Molecular Screening Center, 2008)
The whole screen tested about 220,000 compounds, of which about 390 (0.18%) were called active.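 The calls were made as follows: active = activation above its plate's cutoff, the mean activation of test wells on that plate plus 3 SD (cut at about 19% in these data); inactive = the rest.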 Shown is part of a subset that was picked to be rich in actives. Residues, ends and D or L forms follow the SMILES beside them. *: point of attachment. OPac = O=C(CO*)c1ccccc1; Bz = O=C(c1ccccc1)*

system: transient receptor potential cation channel N1 (TRPN1/NompC), Danio rerio; test: TRPN1 activation via calcium influx – cell-based, HEK293, calcium fluorescence, zebrafish, primary screen (AID 1424); conditions: HEK293 zebrafish TRPN1-YFP, Fluo-8 calcium fluorescence; at 3 µM; stronger effect = higher value; 100% = response to 87 µM carbachol;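 also: 0% = DMSO alone and 100% = 87 µM carbachol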
Outline: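 Control set: carbachol 87 µM as high control, DMSO as low control; system: HEK293 stable line with zebrafish TRPN1-YFP; read-out: % activation versus carbachol response; detection: intracellular calcium fluorescence with Fluo-8; doses: single test compound dose, 3 µM nominal, 0.3% DMSO; schedule: dye 1 h 37 °C plus 30 min RT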

SMILES	activation
Cc1ccc2[nH]cc(CCNC(=O)c3ccc([N+](=O)[O-])cc3)c2c1	-0.48% (inactive)
CN1CCN(c2cc3c(cc2F)c(=O)c(C(=O)O)cn3CCF)CC1	1.93% (inactive)
CCOC12CC(C)(C)CC(C)(CC3=C1C(=O)CC(C)(C)C3)C2 (stereo not drawn)	1.01% (inactive)
CCC(C(=O)Nc1ccc(C(C)C)cc1)c1ccccc1 (stereo not drawn)	29% (active)
O=C(Nc1nc2ccc([N+](=O)[O-])cc2s1)c1ccncc1	4.01% (inactive)
CCOC(=O)COc1nc(C)cc(C(F)(F)F)c1C#N	-0.81% (inactive)
Cc1ccc2cc(CN(c3ccc(C)c(C)c3)S(C)(=O)=O)c(=O)[nH]c2c1	1.62% (inactive)
CSc1cccc(NC(=S)N(Cc2ccccc2)Cc2ccccn2)c1	-0.2% (inactive)
Cc1ccc(N2C(=O)S/C(=C/c3cn(C)c4ccccc34)C2=O)cc1	1.3% (inactive)
O=C(O)CCn1c(SCc2cc(=O)n3ccccc3n2)nc2ccsc2c1=O	0.55% (inactive)
Cc1cc(C)n(C(=O)CCNC(=O)c2ccccc2Cl)n1	0.31% (inactive)
Nc1c(C(=O)c2cccs2)sc2nsc(SCCN3CCCCC3)c12	33.7% (active)
CCc1c(O)cc2n(c1=O)-c1ccccc1C2(C)C	1.3% (inactive)
CN1CCN(NC(=O)c2ccc(S(=O)(=O)N3CCCCCC3)cc2)CC1	1.34% (inactive)
CCN1/C(=C/c2ccc3ccc(C)cc3[n+]2CC)Sc2ccccc21	30.7% (active)
O=C(NNC(=S)NCc1ccco1)C(c1ccccc1)c1ccccc1	-0.07% (inactive)
C/C(=N\NC(=O)CC(C)C)c1c(C(F)(F)F)[nH]n(-c2nc3ccccc3s2)c1=O	-0.3% (inactive)
CCOC(=O)CC1C(=O)NCCN1C(=O)COc1ccc(Br)cc1C (stereo not drawn)	-0.63% (inactive)
CCN(CC)c1ccc2cc(C(=O)O)c(=O)oc2c1	1.02% (inactive)
N#C/C(=C/c1ccc(-c2ccccc2[N+](=O)[O-])o1)C(=O)NCCN1CCCCC1	-2.16% (inactive)
O=C(Nc1nncs1)c1ccccc1NS(=O)(=O)c1cccs1	-0.5% (inactive)
O=C(CNC(=O)c1ccccc1)NCC(=O)OCC(=O)c1ccccc1 (Bz-Gly-Gly-OPac)	1.5% (inactive)
CC(=O)c1c(C)[nH]c(=S)c(C#N)c1-c1ccc(F)cc1	-0.66% (inactive)
CN(C)CCOCCOc1ccc(Cl)c2ccccc12	1.52% (inactive)
N#C/C(=C/c1ccc(N2CCCCC2)o1)C(=O)NCCc1c[nH]c2ccccc12	29.5% (active)

SMILES	activation
Cc1cc(N2CCN(c3ccc(F)cc3)CC2)n2ncnc2n1	1.97% (inactive)
Cc1cccc(OCC(=O)NC(=S)Nc2ccccc2N2CCOCC2)c1	-0.19% (inactive)
Cc1cc(C(=O)NNC(=S)Nc2ccccc2C)cs1	3.43% (inactive)
O=C(COC(=O)c1ccco1)NCc1ccc(Cl)cc1	0.49% (inactive)
CC(=O)OC(C)C[N+](C)(C)C (stereo not drawn)	51% (active)
Cc1cc(C)c(S(=O)(=O)N2CCOCC2)cc1C	-0.54% (inactive)
O=S(=O)(/N=C(/Nc1ccccc1)c1ccccc1)c1cccs1	-0.34% (inactive)
COc1ccc(-c2cn(-c3ccc(OC)cc3)c(=S)[nH]2)cc1	-0.09% (inactive)
CC1=NN(c2cccc(Cl)c2)C(=O)C12CC(C)=C(C)CS2 (stereo not drawn)	-0.78% (inactive)
CCOc1ccc(-n2c(O)c(/C=N/c3ccnn3Cc3ccncc3)c3ccccc3c2=O)cc1	0.39% (inactive)
Cn1cnc(C(F)(F)F)c1-c1ccc([N+](=O)[O-])cc1	-1.25% (inactive)
COc1cc(OC)c(C(=O)NC2CCCCCC2)cc1OC	32.1% (active)
CC(NC(=O)COC(=O)c1ccc2c(c1)OCO2)c1ccccc1 (stereo not drawn)	1% (inactive)
Cc1ccc(C2C(C#N)C(C#N)N3CCCN23)cc1 (stereo not drawn)	-0.02% (inactive)
Cn1cc(S(=O)(=O)NC(c2ccccc2)c2ccccc2)c(=O)n(C)c1=O	1.45% (inactive)
COc1cc(/C=N\Nc2nc(-c3cccs3)c(NC(C)=O)s2)ccc1O	0.7% (inactive)
COC(=O)c1cc(NC(=O)CN2CCN(C(C)=O)CC2)cc(C(=O)OC)c1	2.13% (inactive)
Cc1nn(-c2ccccc2)c(NC(=O)c2cccs2)c(-c2ccc(Cl)cc2)c1=O	-0.42% (inactive)
CCc1nc2ccccc2c(C(=O)NCc2ccc(OC)cc2)c1C	-0.1% (inactive)
CC(C)CC(CC(C)C)=NNC(=O)c1ccc(CSc2nncn2C)cc1	-0.24% (inactive)
CCOc1cc(/C=C2/C(=N)N3OC(C)=CC3=NC2=O)ccc1OC	-0.5% (inactive)
CC(C)Cc1nc(Cl)c(C#N)c2c1CCC2	-2.32% (inactive)
O=C(NN=C1CCC(=NNC(=O)c2cccnc2)CC1)c1cccnc1	1.24% (inactive)
COc1ccc(/C=N/NC(=O)C(C)N(c2ccc(OC)cc2)S(C)(=O)=O)cc1 (stereo not drawn)	0.5% (inactive)
Cn1nnnc1-c1cc(Cl)cc(Cl)c1	-0.59% (inactive)

SMILES	activation
COc1cc(NC(=O)c2cccnc2SC)cc(OC)c1	-0.29% (inactive)
O=C(NC(Nc1nc2ccc([N+](=O)[O-])cc2s1)(C(F)(F)F)C(F)(F)F)c1ccccc1	27.4% (active)
COc1ccc(NC(=S)N2N=CCC2c2ccccc2)cc1 (stereo not drawn)	0.6% (inactive)
CCc1ccc(NC(=O)C(C)OC(=O)/C=C/c2cccc([N+](=O)[O-])c2)cc1 (stereo not drawn)	2.04% (inactive)
COCCN(Cc1nc(-c2ccc(C(F)(F)F)cc2)no1)C(C)C	0.76% (inactive)
COCc1cc(=O)[nH]c(SC)n1	1.98% (inactive)
CC(=O)Oc1ccccc1C(=O)Nc1ncc([N+](=O)[O-])s1	22.2% (active)
c1ccc2c(c1)OCCOCCOCCO2	-2.17% (inactive)
COC(=O)C1=NN(c2ccccc2)C2C(=O)N(c3ccccc3OC)C(=O)C12 (stereo not drawn)	-0.87% (inactive)
O=C(COC(=O)c1ccc(F)cc1F)Nc1ncccn1	-0.68% (inactive)
CC(=O)c1sc(NC(=O)C2=NN(c3ccccc3)C(=O)CC2)nc1C	0.7% (inactive)
CC(C)c1ccc(NC(=S)NC2CC3C=CC2C3)cc1 (stereo not drawn)	1.72% (inactive)
Cc1cc(OCC(=O)NC2CCN(C)CC2)ccc1[N+](=O)[O-]	1.92% (inactive)
O=C(NCC(c1cccs1)N1CCOCC1)c1cc(-c2ccccn2)nc2ccccc12 (stereo not drawn)	1.98% (inactive)
O=C(NC(=O)N1CCSCC1)c1c(Cl)cccc1Cl	2.1% (inactive)
CC(C)(C)NC(=O)CN1CCC(NC(=O)C23CC4CC(CC(C4)C2)C3)CC1	2.37% (inactive)
CNC(=O)c1ccsc1NC(=O)c1ccc(S(=O)(=O)N2CCOCC2)cc1	2.83% (inactive)
COC(=O)c1ccc(CN2CCC(CO)(Cc3ccc(OC)cc3)CC2)cc1	4.67% (inactive)
Cc1nn(-c2cc(Cl)ccc2N)c(=O)c2ccccc12	-1.21% (inactive)
CCn1c(Cc2ccccc2)nnc1SCC(=O)Nc1ccccc1	0.58% (inactive)
CC(=O)Nc1ccc(S(=O)(=O)NC2(C(F)(F)F)C(=O)Nc3c2c(=O)[nH]c(=O)n3Cc2ccccc2)cc1 (stereo not drawn)	2.33% (inactive)
COc1c(C)cc(C(=O)C2CCCN(S(=O)(=O)c3c(C)noc3C)C2)cc1C (stereo not drawn)	-0.64% (inactive)
Cc1cc(C)n(Cc2cnc(N3CCOCC3)s2)n1	0.48% (inactive)
COC(=O)c1ccccc1NC(=O)c1ccccc1NS(C)(=O)=O	-1.95% (inactive)
Cc1onc(-c2ccccc2)c1C(=O)NNC(=S)NC(=O)c1ccc(F)cc1	13.6% (inactive)

SMILES	activation
O=C(c1snnc1-c1ccccc1)N1CCOCC1	-0.06% (inactive)
CC1(C)CC(=O)C(C2c3ccccc3S(=O)(=O)c3ccccc32)C(=O)C1	-1.19% (inactive)
COc1ccc(S(=O)(=O)NC(C)C)cc1C(=O)NC1CCCCC1	-0.93% (inactive)
CCOc1cc2[nH]c(=O)n(Cc3ccc(C(=O)NCCCN4CCCC4=O)cc3)c(=O)c2cc1OCC	-0.57% (inactive)
CC#CC[N+](C)(C)CCCCCC	-0.58% (inactive)
CN(CC(=O)Nc1cccc(F)c1)CC(=O)Nc1cccc([N+](=O)[O-])c1	44.2% (active)
CCN1CCN(CCNC(=O)c2ccc(/C=C3/Sc4ccccc4N(Cc4cccc(C)c4)C3=O)cc2)CC1	4.77% (inactive)
COc1cc(NC(=O)c2ccccc2NS(=O)(=O)c2ccc(Cl)s2)cc(OC)c1	21% (active)
CN(C)c1ccc(/C=C2\NC(=S)N(Cc3ccccc3)C2=O)cc1	30.3% (active)
CCCCCCCCCOC1OC(CO)C(O)C(O)C1NC(C)=O (stereo not drawn)	1.72% (inactive)
Cc1occc1C(=O)Nc1nnc(-c2ccncc2)s1	0.89% (inactive)
O=C(COc1ccccc1)N1CCN=C1SCc1cccc(F)c1	-0.02% (inactive)
Oc1ccc2ccc3cccc[n+]3c2c1	33.7% (active)
O=C(CCN1CCN(c2ccccc2)CC1)NNC(=S)Nc1ccccc1	2.77% (inactive)
CN(C)CCCN(Cc1cc2cc3c(cc2[nH]c1=O)OCCO3)C(=O)NC1CCCCC1	1.71% (inactive)
COc1cc(OC)c(-n2c(C)cc(C=O)c2C)cc1Cl	-1.14% (inactive)
CC(C)(c1ccccc1)c1ccc(OCCN)cc1	2.87% (inactive)
O=C(C1=C[C@H](c2ccc(C(F)(F)F)cc2)C[C@H](OCc2ccc(CO)cc2)O1)N1CCN(Cc2ccccc2)CC1	-0.62% (inactive)
CC(C)C(=O)Nc1cccc(NC(=S)NC(=O)C(c2ccccc2)c2ccccc2)c1	2.14% (inactive)
CCn1c(=S)[nH]c2sc3c(c2c1=O)CCCCC3	0.92% (inactive)
CC1CN(CCCOc2ccccc2-c2ccccc2)CC(C)O1 (stereo not drawn)	-1.64% (inactive)
CC(=O)c1ccc(-c2ccc(Cn3c(C)nc4cc(N)c(C)nc43)cc2)cc1	0.89% (inactive)
CCC(C)NC(=O)c1ccc(N2CCC3(CC2)OCCO3)c([N+](=O)[O-])c1 (stereo not drawn)	0.89% (inactive)
